Test results published in ChEMBL document CHEMBL1949612, “Design, synthesis, and functionalization of dimeric peptides targeting chemokine receptor CXCR4” (J Med Chem, 2011).
*1 amine or outer side, *2 acyl side, *3 side chain or, on linkers, in order; H or OH if unused. Where a SMILES comes first, the peptide text is derived from it. Bridges are numbered along the chain shown (N, C = ends). Roman numbers before positions name the chains, in order. [ ]: non-standard residue; d: D form. The star is where a group is joined. C16 diacid = O=C(O)CCCCCCCCCCCCCCC(=O)*; Sebacoyl = O=C(CCCCCCCCC(=O)[*:2])[*:1]; 2Nal = N[C@@H](Cc1ccc2ccccc2c1)C(=O)O; Suberoyl = O=C(CCCCCCC(=O)[*:2])[*:1]; Adipoyl = O=C(CCCCC(=O)[*:2])[*:1]; Glutaryl = O=C(CCCC(=O)[*:2])[*:1]; dNMeOrn = CN[C@H](CCCN)C(=O)O; Suc = O=C(CCC(=O)[*:2])[*:1]

target: C-X-C chemokine receptor type 4 (Homo sapiens, UniProt P61073); assay: Displacement of [125I]-CPCR4 from CXCR4 receptor in human Jurkat cells after 2 hrs by gamma counting; format: cell-based
Procedure, shortened: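 Whole Jurkat cells (400000 per tube) in PBS/0.2% BSA were incubated with ~0.1 nM (3.1 kBq) 125I-CPCR4 and test peptide at 10^-11 to 10^-5 M, shaken 2 h at RT. Nonspecific binding was taken with 1 μM unlabeled CPCR4. Cells were pelleted, washed twice with cold PBS, and bound activity was counted. Runs were done in triplicate, repeated 2–3 times. IC50 was fitted by nonlinear regression.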

Sequence of C-X-C chemokine receptor type 4 (P61073 whole entry): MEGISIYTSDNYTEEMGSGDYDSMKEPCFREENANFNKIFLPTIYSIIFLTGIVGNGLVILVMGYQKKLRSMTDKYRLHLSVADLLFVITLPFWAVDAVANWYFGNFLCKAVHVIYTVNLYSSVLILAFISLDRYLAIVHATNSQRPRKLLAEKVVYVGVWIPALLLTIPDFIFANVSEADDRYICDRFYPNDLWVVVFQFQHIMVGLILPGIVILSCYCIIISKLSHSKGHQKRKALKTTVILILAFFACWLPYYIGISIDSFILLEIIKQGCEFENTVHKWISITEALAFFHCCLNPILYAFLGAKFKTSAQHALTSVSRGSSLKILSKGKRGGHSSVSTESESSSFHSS

Compound | IC50
CC(=O)NCCC[C@@H]1C(=O)N[C@@H](CCCNC(N)=O)C(=O)N[C@@H](Cc2ccc3ccccc3c2)C(=O)NCC(=O)N[C@H](Cc2ccc(O)cc2)C(=O)N1C | 1000 nM
CN1C(=O)[C@@H](Cc2ccc(O)cc2)NC(=O)CNC(=O)[C@H](Cc2ccc3ccccc3c2)NC(=O)[C@H](CCCNC(=N)N)NC(=O)[C@H]1CCCN | 6 nM
CC(=O)NCCC[C@@H]1C(=O)N[C@@H](CCCNC(=N)N)C(=O)N[C@@H](Cc2ccc3ccccc3c2)C(=O)NCC(=O)N[C@H](Cc2ccc(O)cc2)C(=O)N1C | 60 nM
CN1C(=O)[C@@H](Cc2ccc(O)cc2)NC(=O)CNC(=O)[C@H](Cc2ccc3ccccc3c2)NC(=O)[C@H](CCCN=C(N)N)NC(=O)[C@H]1CCCNC(=O)CCCC(=O)NCCC[C@@H]1C(=O)N[C@@H](CCCNC(N)=O)C(=O)N[C@@H](Cc2ccc3ccccc3c2)C(=O)NCC(=O)N[C@H](Cc2ccc(O)cc2)C(=O)N1C | 19 nM
CN1C(=O)[C@@H](Cc2ccc(O)cc2)NC(=O)CNC(=O)[C@H](Cc2ccc3ccccc3c2)NC(=O)[C@H](CCCN=C(N)N)NC(=O)[C@H]1CCCNC(=O)CCCCCCCCCCCC(=O)NCCC[C@@H]1C(=O)N[C@@H](CCCNC(N)=O)C(=O)N[C@@H](Cc2ccc3ccccc3c2)C(=O)NCC(=O)N[C@H](Cc2ccc(O)cc2)C(=O)N1C | 4 nM
CN1C(=O)[C@@H](Cc2ccc(O)cc2)NC(=O)CNC(=O)[C@H](Cc2ccc3ccccc3c2)NC(=O)[C@H](CCCN=C(N)N)NC(=O)[C@H]1CCCNC(=O)CNC(=O)CC(=O)NCC(=O)NCCC[C@@H]1C(=O)N[C@@H](CCCN=C(N)N)C(=O)N[C@@H](Cc2ccc3ccccc3c2)C(=O)NCC(=O)N[C@H](Cc2ccc(O)cc2)C(=O)N1C | 8 nM
CN1C(=O)[C@@H](Cc2ccc(O)cc2)NC(=O)CNC(=O)[C@H](Cc2ccc3ccccc3c2)NC(=O)[C@H](CCCNC(=N)N)NC(=O)[C@H]1CCCNC(=O)CNC(=O)CCC(=O)NCC(=O)NCCC[C@@H]1C(=O)N[C@@H](CCCNC(=N)N)C(=O)N[C@@H](Cc2ccc3ccccc3c2)C(=O)NCC(=O)N[C@H](Cc2ccc(O)cc2)C(=O)N1C | 6 nM
CN1C(=O)[C@@H](Cc2ccc(O)cc2)NC(=O)CNC(=O)[C@H](Cc2ccc3ccccc3c2)NC(=O)[C@H](CCCN=C(N)N)NC(=O)[C@H]1CCCNC(=O)CCCCC(=O)NCCC[C@@H]1C(=O)N[C@@H](CCCN=C(N)N)C(=O)N[C@@H](Cc2ccc3ccccc3c2)C(=O)NCC(=O)N[C@H](Cc2ccc(O)cc2)C(=O)N1C (I: cyclo([2Nal]G[dY][dNMeOrn]R) / II: cyclo([2Nal]G[dY][dNMeOrn]R); linker I:4-II:4 via Adipoyl) | 4 nM
CN1C(=O)[C@@H](Cc2ccc(O)cc2)NC(=O)CNC(=O)[C@H](Cc2ccc3ccccc3c2)NC(=O)[C@H](CCCNC(=N)N)NC(=O)[C@H]1CCCNC(=O)CCCCCCCCCCCCCCC(=O)NCCC[C@@H]1C(=O)N[C@@H](CCCNC(=N)N)C(=O)N[C@@H](Cc2ccc3ccccc3c2)C(=O)NCC(=O)N[C@H](Cc2ccc(O)cc2)C(=O)N1C (I: cyclo([2Nal]G[dY][dNMeOrn]R) / II: cyclo([2Nal]G[dY][dNMeOrn]R); linker I:4-II:4 via C16 diacid) | 33 nM
CN1C(=O)[C@@H](Cc2ccc(O)cc2)NC(=O)CNC(=O)[C@H](Cc2ccc3ccccc3c2)NC(=O)[C@H](CCCNC(=N)N)NC(=O)[C@H]1CCCNC(=O)CCCC(=O)NCCC[C@@H]1C(=O)N[C@@H](CCCNC(=N)N)C(=O)N[C@@H](Cc2ccc3ccccc3c2)C(=O)NCC(=O)N[C@H](Cc2ccc(O)cc2)C(=O)N1C (I: cyclo([2Nal]G[dY][dNMeOrn]R) / II: cyclo([2Nal]G[dY][dNMeOrn]R); linker I:4-II:4 via Glutaryl) | 4 nM
CN1C(=O)[C@@H](Cc2ccc(O)cc2)NC(=O)CNC(=O)[C@H](Cc2ccc3ccccc3c2)NC(=O)[C@H](CCCN=C(N)N)NC(=O)[C@H]1CCCNC(=O)CCCCCCCCC(=O)NCCC[C@@H]1C(=O)N[C@@H](CCCN=C(N)N)C(=O)N[C@@H](Cc2ccc3ccccc3c2)C(=O)NCC(=O)N[C@H](Cc2ccc(O)cc2)C(=O)N1C (I: cyclo([2Nal]G[dY][dNMeOrn]R) / II: cyclo([2Nal]G[dY][dNMeOrn]R); linker I:4-II:4 via Sebacoyl) | 2 nM
CN1C(=O)[C@@H](Cc2ccc(O)cc2)NC(=O)CNC(=O)[C@H](Cc2ccc3ccccc3c2)NC(=O)[C@H](CCCNC(=N)N)NC(=O)[C@H]1CCCNC(=O)CCCCCCC(=O)NCCC[C@@H]1C(=O)N[C@@H](CCCNC(=N)N)C(=O)N[C@@H](Cc2ccc3ccccc3c2)C(=O)NCC(=O)N[C@H](Cc2ccc(O)cc2)C(=O)N1C (I: cyclo([2Nal]G[dY][dNMeOrn]R) / II: cyclo([2Nal]G[dY][dNMeOrn]R); linker I:4-II:4 via Suberoyl) | 3 nM
CN1C(=O)[C@@H](Cc2ccc(O)cc2)NC(=O)CNC(=O)[C@H](Cc2ccc3ccccc3c2)NC(=O)[C@H](CCCNC(=N)N)NC(=O)[C@H]1CCCNC(=O)CCC(=O)NCCC[C@@H]1C(=O)N[C@@H](CCCNC(=N)N)C(=O)N[C@@H](Cc2ccc3ccccc3c2)C(=O)NCC(=O)N[C@H](Cc2ccc(O)cc2)C(=O)N1C (I: cyclo([2Nal]G[dY][dNMeOrn]R) / II: cyclo([2Nal]G[dY][dNMeOrn]R); linker I:4-II:4 via Suc) | 12 nM

Results, then the compound that gave them:

IC50 | Compound
14 nM | CN1C(=O)[C@@H](Cc2ccc(O)cc2)NC(=O)CNC(=O)[C@H](Cc2ccc3ccccc3c2)NC(=O)[C@H](CCCNC(=N)N)NC(=O)[C@H]1CCCNC(=O)CNC(=O)CCCC(=O)NCC(=O)NCCC[C@@H]1C(=O)N[C@@H](CCCNC(=N)N)C(=O)N[C@@H](Cc2ccc3ccccc3c2)C(=O)NCC(=O)N[C@H](Cc2ccc(O)cc2)C(=O)N1C
98 nM | CN1C(=O)[C@@H](Cc2ccc(O)cc2)NC(=O)CNC(=O)[C@H](Cc2ccc3ccccc3c2)NC(=O)[C@H](CCCNC(=N)N)NC(=O)[C@H]1CCCNC(=O)C[C@H](NC(=O)CCCCCNC(=O)CN1CCN(CC(=O)O)CCN(CC(=O)O)CCN(CC(=O)O)CC1)C(=O)NCCC[C@@H]1C(=O)N[C@@H](CCCNC(=N)N)C(=O)N[C@@H](Cc2ccc3ccccc3c2)C(=O)NCC(=O)N[C@H](Cc2ccc(O)cc2)C(=O)N1C
31 nM | CN1C(=O)[C@@H](Cc2ccc(O)cc2)NC(=O)CNC(=O)[C@H](Cc2ccc3ccccc3c2)NC(=O)[C@H](CCCNC(=N)N)NC(=O)[C@H]1CCCNC(=O)CC(CC(=O)NCCC[C@@H]1C(=O)N[C@@H](CCCNC(=N)N)C(=O)N[C@@H](Cc2ccc3ccccc3c2)C(=O)NCC(=O)N[C@H](Cc2ccc(O)cc2)C(=O)N1C)NC(=O)CCCCCNC(=O)CN1CCN(CC(=O)O)CCN(CC(=O)O)CCN(CC(=O)O)CC1 (stereo partly drawn)
39 nM | CN1C(=O)[C@@H](Cc2ccc(O)cc2)NC(=O)CNC(=O)[C@H](Cc2ccc3ccccc3c2)NC(=O)[C@H](CCCNC(=N)N)NC(=O)[C@H]1CCCNC(=O)CNC(=O)C[C@H](NC(=O)CCCCCNC(=O)CN1CCN(CC(=O)O)CCN(CC(=O)O)CCN(CC(=O)O)CC1)C(=O)NCC(=O)NCCC[C@@H]1C(=O)N[C@@H](CCCNC(=N)N)C(=O)N[C@@H](Cc2ccc3ccccc3c2)C(=O)NCC(=O)N[C@H](Cc2ccc(O)cc2)C(=O)N1C
17 nM | CN1C(=O)[C@@H](Cc2ccc(O)cc2)NC(=O)CNC(=O)[C@H](Cc2ccc3ccccc3c2)NC(=O)[C@H](CCCN=C(N)N)NC(=O)[C@H]1CCCNC(=O)CNC(=O)CC(CC(=O)NCC(=O)NCCC[C@@H]1C(=O)N[C@@H](CCCN=C(N)N)C(=O)N[C@@H](Cc2ccc3ccccc3c2)C(=O)NCC(=O)N[C@H](Cc2ccc(O)cc2)C(=O)N1C)NC(=O)CCCCCNC(=O)CN1CCN(CC(=O)O)CCN(CC(=O)O)CCN(CC(=O)O)CC1
